Measured values from different studies.
Each line is one published result; the experiments were not run side by side.
Target: Tyrosine-protein kinase JAK2 (JAK2, Homo sapiens, UniProt O60674)
Effect on: enzyme activity
Mode: inhibitor

Compound | assay | conditions | remaining activity
O=C(NCCCNc1nc(Nc2cccc(CN3CCOCC3)c2)ncc1C1CC1)C1CCC1 | radiometric | 1 µM | 46%
Cn1c(=O)n(-c2ccc(C(C)(C)C#N)cc2)c2c3cc(-c4cnc5ccccc5c4)ccc3ncc21 | – | 10 µM | 24%
COc1cc(Nc2cnc(C#N)c(O[C@H](C)CN(C)C)n2)ncc1-c1cnn(C)c1 | radiometric | 10 µM | 41%
Brc1cnc(Nc2cccc(CN3CCOCC3)c2)nc1NCCc1c[nH]cn1 | radiometric | 1 µM | 6%
CC(C)(C)c1nc2c(s1)c1nc(N)ncc1c1ccc(NS(=O)(=O)c3c(F)cccc3F)c(F)c12 | radiometric | 1 µM | 85%
O=C(Nc1cccc(Nc2ncc(Br)c(NCCc3cnc[nH]3)n2)c1)N1CCCC1 | radiometric | 1 µM | 24%
CC(C)(C)c1nc(-c2cccc(NS(=O)(=O)c3c(F)cccc3F)c2F)c(-c2ccnc(N)n2)s1 | radiometric | 1 µM | 90%
CC(C)(O)[C@H]1CC[C@H](Nc2ccc3ncc(-c4cccc(C(F)(F)F)c4)n3n2)CC1 | – | 1 µM | 24.8%
O=C(Nc1cnn(-c2csc(C(=O)NC3COC3)c2)c1)Nc1ccccc1Cl | – | 5 µM | 98.2%
Cc1nn(CC(F)(F)F)cc1Nc1ncc(Br)c(NCc2ccc(S(N)(=O)=O)cc2)n1 | radiometric | 1 µM | 70%
Cc1ccc(C(=O)Nc2ccc(CN3CCN(C)CC3)c(C(F)(F)F)c2)cc1C#Cc1cnc2cccnn12 | – | 23.5 nM | 58%
Cc1cnc(NC2CCOCC2)nc1-n1cnc(C(=O)NC(CN)c2cc(F)cc(Cl)c2)c1 (stereo not shown) | radiometric | 1 µM | 104%
Oc1cccc(-c2nc(N3CCOCC3)c3oc4ncccc4c3n2)c1 | – | 10 µM | 93%
CN1CCc2cc(Nc3ncc(C4CC4)c(NCCCNC(=O)C4CCC4)n3)ccc2C1 | radiometric | 1 µM | 44%
O=C(Nc1cnn(-c2csc(C(=O)NC3COC3)c2)c1)Nc1c(F)cccc1Cl | – | 5 µM | 96.5%
COc1cc(Cl)c(C(=O)N[C@@H](CN[C@H]2CC[C@@H](N)CC2)Cc2ccc(C#N)cc2)cc1-c1ccc(CN[C@H](C)c2ccc(C)cc2)o1 | – | 1 µM | 104%
